Legend:
Format in all cases: tissue-based
[1] = target: T1, Histamine H3 receptor (Rattus norvegicus, UniProt Q9QYN8); assay: (§1) Ability to displace [3H]Nalpha-methylhistamine from histamine H3 receptors in homogenates of rat cerebral cortex
Outline: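 Rat cortex membranes were made by homogenizing in Tris/HCl (50 mM, 5 mM MgCl₂, 145 mM NaCl, pH 7.4) and spinning at 800g, then twice at 40000g. Binding used 30 µg protein and 1 nM [³H]-Nα-methylhistamine with 0.1–10 000 nM compound, in 50 mM Na⁺ phosphate pH 7.4, for 40 min at 25 °C. Samples were filtered on PEI-treated GF/C and counted by scintillation. Ki = IC50/(1+[ligand]/Kd).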

[2] = target: Histamine H3 receptor (Cavia porcellus, UniProt Q9JI35); assay: Displacement of [3H]Nalpha-methylhistamine from histamine H3 receptors in homogenates of rat cerebral cortex; details: read-out: pA2 (converted)
Histamine H3 receptor (Cavia porcellus, UniProt Q9JI35), sequence (Q9JI35 whole entry): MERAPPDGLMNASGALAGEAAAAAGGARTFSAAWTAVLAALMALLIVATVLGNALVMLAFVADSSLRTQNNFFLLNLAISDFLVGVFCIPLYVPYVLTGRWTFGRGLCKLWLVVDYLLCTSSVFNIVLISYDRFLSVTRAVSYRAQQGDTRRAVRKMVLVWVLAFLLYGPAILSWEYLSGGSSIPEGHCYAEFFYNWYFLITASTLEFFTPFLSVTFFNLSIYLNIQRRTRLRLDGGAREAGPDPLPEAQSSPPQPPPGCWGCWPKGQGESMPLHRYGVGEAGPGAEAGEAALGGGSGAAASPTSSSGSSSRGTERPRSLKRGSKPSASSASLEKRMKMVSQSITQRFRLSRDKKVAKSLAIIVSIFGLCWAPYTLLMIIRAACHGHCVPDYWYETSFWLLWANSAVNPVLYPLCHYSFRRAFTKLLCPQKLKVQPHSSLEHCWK

[3] = target: T1, Histamine H3 receptor; assay: as §1; remark: listed apart in the source
Outline: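 Binding used 30 µg protein and 1 nM [³H]-Nα-methylhistamine with 0.1–10 000 nM compound, in 50 mM Na⁺ phosphate pH 7.4, for 40 min at 25 °C. Samples were filtered on PEI-treated GF/C and counted by scintillation. Ki = IC50/(1+[ligand]/Kd).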

T1 sequence (Q9QYN8 whole entry): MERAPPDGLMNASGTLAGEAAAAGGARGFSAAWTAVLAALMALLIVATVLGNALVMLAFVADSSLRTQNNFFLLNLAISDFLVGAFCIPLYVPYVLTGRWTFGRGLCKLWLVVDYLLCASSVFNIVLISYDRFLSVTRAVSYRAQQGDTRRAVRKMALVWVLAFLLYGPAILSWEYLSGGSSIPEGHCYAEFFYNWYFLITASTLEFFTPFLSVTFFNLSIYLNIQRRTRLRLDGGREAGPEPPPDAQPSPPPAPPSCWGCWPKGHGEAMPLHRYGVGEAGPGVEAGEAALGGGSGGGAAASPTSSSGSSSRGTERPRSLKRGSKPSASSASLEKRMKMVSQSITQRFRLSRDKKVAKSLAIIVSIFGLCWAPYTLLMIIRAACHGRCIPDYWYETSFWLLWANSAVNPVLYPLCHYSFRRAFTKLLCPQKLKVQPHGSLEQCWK

Ki [3] [nM] | SMILES | Kb [2] [nM] | further results
– | NC(/C=C/C1CC1c1c[nH]cn1)CC1CCCCC1 (stereo unspecified) | – | Ki [1]: 0.4 nM
– | c1nc(CCC2CCNCC2)c[nH]1 | 3.98 | –
– | Clc1ccc(CNCCCCCc2c[nH]cn2)cc1 | 1.26 | –
0.501 | Clc1ccc(CN=C(NC2CCCCC2)SCCCc2cnc[nH]2)cc1 | – | –
12.6 | c1nc(CCCS/C(=N/C2CCCCC2)NC2CCCCC2)c[nH]1 | – | –
– | Clc1ccc(Cc2noc(CCCc3cnc[nH]3)n2)cc1 | 7.94 | –
– | O=C(NCCCc1c[nH]cn1)NC1CCCCC1 | 50.1 | –
– | CC(C)(C)CC#CC1CC1c1cnc[nH]1 (stereo unspecified) | – | Ki [1]: 0.18 nM
– | O=C(Cc1ccc(Cl)cc1)OCCCc1c[nH]cn1 | – | Ki [1]: 14 nM
7.94 | CC/N=C(\NCc1ccc(Cl)cc1)SCCCc1c[nH]cn1 | – | –
> 100000 | CCCS/C(=N/C)NCc1ccc(Cl)cc1 | – | –
– | N=C(Cc1ccc(Cc2cnc[nH]2)cc1)NCc1ccc(Cl)cc1 | – | Ki [1]: 7 nM
– | NC(=NCc1ccc(Cl)cc1)SCCCc1cnc[nH]1 [CLOBENPROPIT] | 0.158 | –
– | Ic1ccc(COCCCc2c[nH]cn2)cc1 [IODOPROXYFAN] | 5.01 | –
– | S=C(NC1CCCCC1)N1CCC(c2cnc[nH]2)CC1 [THIOPERAMIDE] | 1.26 | –

SMILES | Ki [3] [nM] | Kb [2] [nM] | further results
C/N=C(/NCc1ccc(Cl)cc1)SCCCc1c[nH]cn1 | 3.16 | – | –
